Data on 52 molecules can be found in ChEMBL document CHEMBL1125715, “Novel 5-HT3 antagonists. Indole oxadiazoles” (J Med Chem, 1991).

The target in one data set is T1, Serotonin 3 (5-HT3) receptor (Rattus norvegicus, UniProt P35563+Q9JJ16).
T1 sequence (P35563 whole entry): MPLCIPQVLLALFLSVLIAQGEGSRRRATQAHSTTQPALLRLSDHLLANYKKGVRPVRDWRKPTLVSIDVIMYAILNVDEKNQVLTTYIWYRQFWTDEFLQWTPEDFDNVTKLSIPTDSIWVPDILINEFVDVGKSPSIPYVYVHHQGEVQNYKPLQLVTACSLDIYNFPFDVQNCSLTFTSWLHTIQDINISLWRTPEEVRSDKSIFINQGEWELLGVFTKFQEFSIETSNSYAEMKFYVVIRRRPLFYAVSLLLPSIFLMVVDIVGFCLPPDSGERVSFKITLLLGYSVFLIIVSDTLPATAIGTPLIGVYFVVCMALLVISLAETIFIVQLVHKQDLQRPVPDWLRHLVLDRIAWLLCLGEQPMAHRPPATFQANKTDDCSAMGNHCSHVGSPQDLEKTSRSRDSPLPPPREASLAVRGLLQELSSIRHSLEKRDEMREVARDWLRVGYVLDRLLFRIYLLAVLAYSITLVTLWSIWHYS
T1 sequence (Q9JJ16 whole entry): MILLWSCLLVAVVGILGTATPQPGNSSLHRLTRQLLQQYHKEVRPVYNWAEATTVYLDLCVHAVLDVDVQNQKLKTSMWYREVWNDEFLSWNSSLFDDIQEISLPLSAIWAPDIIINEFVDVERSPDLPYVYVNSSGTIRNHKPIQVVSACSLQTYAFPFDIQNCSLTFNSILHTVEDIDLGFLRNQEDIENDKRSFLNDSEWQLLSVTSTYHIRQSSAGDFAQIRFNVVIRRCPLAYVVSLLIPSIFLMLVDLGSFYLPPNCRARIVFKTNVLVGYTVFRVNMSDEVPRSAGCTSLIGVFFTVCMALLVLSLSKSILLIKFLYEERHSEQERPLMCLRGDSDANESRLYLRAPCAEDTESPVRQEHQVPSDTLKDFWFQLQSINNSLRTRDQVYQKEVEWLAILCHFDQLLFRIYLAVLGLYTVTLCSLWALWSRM
The data set can be described thus: Displacement of [3H]-Q-ICS 205-930 binding to 5-hydroxytryptamine 3 receptor recognition sites in rat brain membranes. The format is cell membranes. The method, boiled down: (§1)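 Rat cortical membranes from male Sprague-Dawley rats (250-300 g): sucrose homogenization, differential centrifugation, washed in 2.5 mM Hepes, made fresh on the day. About 400 µg protein incubated on ice (4 °C, 15 min) with 0.5-0.7 nM [3H]Q-ICS 205-930 in 10 mM Hepes pH 7.1 containing pargyline and ascorbate. Nonspecific binding defined with 10 µM MDL 72222.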
A general note: Loss of bound radioactivity is the signal in a displacement assay; it reports binding, not function.
Consider `Cn1cc(-c2noc(C34CCN(CC3)CC4)n2)c2ccccc21`, for which the 50% inhibitory concentration (IC50) was 4.27 nM. That is a single-digit nanomolar value.

In the case of `Oc1ccccc1-c1noc(C2CN3CCC2CC3)n1` (centres undefined), the half-inhibitory concentration (IC50) was 41.7 nM. Still for that read-out and setting: the figure for `CN1CCC(c2nc(-c3cn(C)c4ccccc34)no2)CC1` is 13.2 nM. As to `Cn1cc(-c2noc(C3CC[N+](C)(C)CC3)n2)c2ccccc21`, the IC50 is 35.5 nM. The same measure, in the same setting: the figure for `Cc1ccc2c(c1)c(-c1noc(C3CN4CCC3CC4)n1)cn2C` (centres undefined) is 331 nM. Same read-out and setting: the figure for `Cn1cc(-c2noc(CCN)n2)c2ccccc21` is 67.6 nM. On the same count and under the same terms, as for `c1ccc2[nH]c(-c3noc(C4CN5CCC4CC5)n3)cc2c1` (centres undefined), the figure is 692 nM. In the case of `Cn1cc(-c2noc(C3CCC[N+](C)(C)C3)n2)c2ccccc21` (centres undefined), the IC50 is 34.7 nM. On the same count and under the same terms, the figure for `c1ccc2c(-c3noc(C4CN5CCC4CC5)n3)cccc2c1` (centres undefined) is 63.1 nM; for `CNCc1nc(-c2cn(C)c3ccccc23)no1` it is 1000 nM; for `CN(C)Cc1nc(-c2cn(C)c3ccccc23)no1` it is 166 nM. Still for that read-out and setting: the figure for `Cn1cc(-c2noc(C3CN4CCC3CC4)n2)c2cc(F)ccc21` (centres undefined) is 45.7 nM; for `Cn1cc(-c2noc(C3CN4CCC3CC4)n2)c2ccccc21` (centres undefined) it is 1.38 nM; for `C=CCn1cc(-c2noc(C3CN4CCC3CC4)n2)c2ccccc21` (centres undefined) it is 21.9 nM.

Molecule `CN(C)CCCc1nc(-c2cn(C)c3ccccc23)no1` had a 50% inhibitory concentration (IC50) of 191 nM. The same measure, in the same setting: as for `Cc1cccc2c(-c3noc(C4CN5CCC4CC5)n3)cn(C)c12` (centres undefined), the figure is 95.5 nM.

As to `c1ccc2c(-c3noc(C4CN5CCC4CC5)n3)[nH]nc2c1` (centres undefined), the half-inhibitory concentration (IC50) was 17.8 nM. On the same count and under the same terms, the figure for `Cn1cc(-c2nc(C3CN4CCC3CC4)no2)c2ccccc21` (centres undefined) is 29.5 nM; for `CN1CCC=C(c2csc(-c3cn(C)c4ccccc34)n2)C1` it is 5890 nM. On the same count and under the same terms, as for `Cn1c(-c2noc(C3CN4CCC3CC4)n2)cc2ccccc21` (centres undefined), the figure is 676 nM. In turn, `Cn1cc(-c2noc(C[N+](C)(C)C)n2)c2ccccc21` had an IC50 of 0.708 nM. This IC50 is about 950-fold lower than that of the molecule before. Same read-out and setting: as for `Cn1cc(-c2noc(CN)n2)c2ccccc21`, the figure is 282 nM. On the same count and under the same terms, the figure for `Cn1cc(-c2noc(C3=CCCNC3)n2)c2ccccc21` is 468 nM; for `CN1C2CCC1CC(c1nc(-c3cn(C)c4ccccc34)no1)C2` (centres undefined) it is 191 nM. Same read-out and setting: as for `Cn1cc(-c2noc(CCN3CCCCC3)n2)c2ccccc21`, the figure is 372 nM; as for `Cn1cc(-c2noc(C3CC4CCN3CC4)n2)c2ccccc21` (centres undefined), 129 nM. In the case of `CN1CCCC(c2nc(-c3cn(C)c4ccccc34)no2)C1` (centres undefined), the IC50 is 12.9 nM. Same read-out and setting: the figure for `c1ccc2ncc(-c3noc(C4CN5CCC4CC5)n3)cc2c1` (centres undefined) is 1510 nM; for `Oc1ccc(-c2noc(C3CN4CCC3CC4)n2)cc1` (centres undefined) it is 148 nM. Same read-out and setting: the figure for `c1ccc2cc(-c3noc(C4CN5CCC4CC5)n3)ccc2c1` (centres undefined) is 1480 nM; for `Cn1cc(-c2noc(CC3CN4CCC3CC4)n2)c2ccccc21` (centres undefined) it is 55 nM; for `c1ccc(-c2noc(C3CN4CCC3CC4)n2)cc1` (centres undefined) it is 200 nM. On the same count and under the same terms, as for `CN1CC=C(c2nnc(-c3cn(C)c4ccccc34)o2)CC1`, the figure is 501 nM; as for `CNCCc1nc(-c2cn(C)c3ccccc23)no1`, 85.1 nM. `COc1cccc(-c2noc(C3CN4CCC3CC4)n2)c1` (centres undefined) gave an IC50 of 12.6 nM. Compared with the last molecule, the IC50 is about 6.8-fold lower. The same measure, in the same setting: as for `c1cncc(-c2noc(C3CN4CCC3CC4)n2)c1` (centres undefined), the figure is 2950 nM; as for `c1ccc2c(-c3noc(C4CN5CCC4CC5)n3)c[nH]c2c1` (centres undefined), 2.69 nM. In turn, `COc1ccccc1-c1noc(C2CN3CCC2CC3)n1` (centres undefined) had an IC50 of 155 nM. Still for that read-out and setting: the figure for `COc1ccc(-c2noc(C3CN4CCC3CC4)n2)cc1` (centres undefined) is 1580 nM; for `CN(C)CCc1nc(-c2cn(C)c3ccccc23)no1` it is 13.8 nM. Still for that read-out and setting: the figure for `CN1CCC=C(c2nc(-c3cn(C)c4ccccc34)no2)C1` is 209 nM; for `Oc1cccc(-c2noc(C3CN4CCC3CC4)n2)c1` (centres undefined) it is 81.3 nM; for `Cn1cc(-c2noc(C3CC4CCC3NC4)n2)c2ccccc21` (stereo in doubt; 12s) it is 89.1 nM. For `Cn1cc(-c2noc(C3CC4CCC3NC4)n2)c2ccccc21` (stereo in doubt; 12t), the IC50 was 13.2 nM. With `Cn1cc(-c2noc(C3CN4CCC3C4)n2)c2ccccc21` (stereo in doubt; 12u), the IC50 is 7.59 nM. This IC50 lies about 1.7-fold lower than the previous one.

The molecule `Cn1cc(-c2noc(C3CN4CCC3C4)n2)c2ccccc21` (stereo in doubt; 12v) gave a concentration for half-maximal inhibition (IC50) of 1.05 nM. The same measure, in the same setting: as for `CN1CC2CCC1C(c1nc(-c3cn(C)c4ccccc34)no1)C2` (stereo in doubt; 12y), the figure is 224 nM; as for `CN1CC2CCC1C(c1nc(-c3cn(C)c4ccccc34)no1)C2` (stereo in doubt; 12z), 85.1 nM. The molecule `Cn1cc(-c2nsc(C3CC4CCN3C4)n2)c2ccccc21` (stereo in doubt; 26) had a half-maximal inhibitory concentration (IC50) of 14.1 nM. In turn, `Cn1cc(-c2nsc(C3CC4CCN3C4)n2)c2ccccc21` (stereo in doubt; 27) gave a half-maximal inhibitory concentration (IC50) of 20.4 nM.

Test system in another data set: not listed separately
Nature of the data set: pKa value of the compound. Type of data set: physicochemical.
Molecule `CN1CCC=C(c2nc(-c3cn(C)c4ccccc34)no2)C1` returned a pKa of 7.2.

A further data set deals with T1, Serotonin 3 (5-HT3) receptor. Nature of the data set: Compound was evaluated for the displacement of [3H]-Q-ICS 205-930 binding to 5-hydroxytryptamine 3 receptor in rat brain membranes. Type of data set: cell membranes. The method, boiled down: as §1
For `Cc1[nH]c2ccc(O)cc2c1CCN`, the IC50 is 646 nM. In turn, `CN1[C@@H]2CC[C@H]1C[C@@H](OC(=O)c1cc(Cl)cc(Cl)c1)C2` [BEMESETRON] showed a concentration for half-maximal inhibition (IC50) of 21.9 nM.

Test system in the next data set: not listed separately
Nature of the data set: pKa value of the compound. The format is physicochemical.
On to `CNCc1nc(-c2cn(C)c3ccccc23)no1`, for which the pKa turned out to be 6.5.

For the molecule `CN(C)Cc1nc(-c2cn(C)c3ccccc23)no1`, the pKa was found to be 5.6.

With `Cn1cc(-c2noc(CN)n2)c2ccccc21`, the pKa is 6.4.

In the case of `Cn1cc(-c2noc(C3=CCCNC3)n2)c2ccccc21`, the pKa was determined as 7.9. The same measure, in the same setting: the figure for `CNCCc1nc(-c2cn(C)c3ccccc23)no1` is 8.8; for `CN(C)CCc1nc(-c2cn(C)c3ccccc23)no1` it is 7.7.

For orientation: IC50 means the concentration needed to halve the response being measured. The term pKa denotes the negative logarithm of the acid dissociation constant. The low end stands for a group that gives up its proton readily, the high end for a group that holds its proton tightly.
